Compound activity deposited in PubChem by several laboratories.
Only some compounds are listed: those with a hit (about 1% of all), similar ones and a draw of the others.
ABCB1 block – human ABCB1 inhibition, ABCG2 as counter-screen; inhibition, % at 6.6 µM; CCRF-Adr cells, JC-1 efflux, flow cytometry; 0.067% of 190,000 active; P08183; AID 1326; in the data active = inhibition above about 40%;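 note: 0% = vehicle and 100% = reference inhibitor; higher value means more JC-1 retained so stronger ABCB1 efflux block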
ABCG2 block – human ABCG2 inhibition, ABCB1 as counter-screen; Q9UNQ0; IgMXP3 cells, JC-1 efflux, flow cytometry; 0.1% of 190,000 active; inhibition, % at 6.6 µM; AID 1325;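 active = inhibition above 80%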;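 note: 0% = DMSO and 100% = nicardipine control wells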
Target sequence (Q9UNQ0 whole entry, looked up): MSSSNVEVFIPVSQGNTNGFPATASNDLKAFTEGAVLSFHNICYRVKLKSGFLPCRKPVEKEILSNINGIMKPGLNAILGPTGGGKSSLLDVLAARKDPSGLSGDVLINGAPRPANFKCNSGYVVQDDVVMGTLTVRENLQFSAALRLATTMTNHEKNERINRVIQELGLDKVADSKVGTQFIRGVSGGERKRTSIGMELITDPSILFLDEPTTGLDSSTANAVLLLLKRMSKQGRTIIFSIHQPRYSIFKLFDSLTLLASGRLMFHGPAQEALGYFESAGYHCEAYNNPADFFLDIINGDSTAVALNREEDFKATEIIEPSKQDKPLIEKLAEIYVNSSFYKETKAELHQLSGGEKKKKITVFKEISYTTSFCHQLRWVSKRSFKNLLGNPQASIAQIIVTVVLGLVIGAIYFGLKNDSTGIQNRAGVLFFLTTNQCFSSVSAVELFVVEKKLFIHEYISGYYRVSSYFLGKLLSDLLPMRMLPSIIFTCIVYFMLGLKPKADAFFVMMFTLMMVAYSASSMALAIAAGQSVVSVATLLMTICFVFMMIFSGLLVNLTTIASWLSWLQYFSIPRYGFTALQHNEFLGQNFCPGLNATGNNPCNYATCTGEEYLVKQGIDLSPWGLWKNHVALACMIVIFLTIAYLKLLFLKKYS
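Incubation: cells with compound and JC-1, 10 min at 25 °C, rotating, no wash / Test system: IgMXP3 (ABCG2) plus far-red-tagged CCRF-Adr (ABCB1) cells / Compound dosing: one concentration, 6.6 µM final / Also added: JC-1 fluorescent substrate / Evaluation: efflux inhibition in percent versus controls / Detection: flow cytometry, 530 nm JC-1 signal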
b-catenin transl – modulators of beta-catenin nuclear translocation | AID 1665 | 0.3% of 190,000 active | nuclear translocation activity, % at 5 µM | HeLa beta-catenin nuclear translocation, immunofluorescence imaging;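 active = nuclear translocation activity above 50% at 5 µM, with a well cell count of 50 or more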;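 note: per-cell ratio of nuclear to cytoplasmic median beta-catenin stain intensity; plate controls were DMSO negative control for no effect and GSK-3 inhibitor IX positive control for full effect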
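System: HeLa cells, endogenous beta-catenin; compound dosing: 5 µM primary single dose, 0.1% DMSO, 0.02–20 µM confirmation series; incubation: 24 h compound exposure at 37°C, 5% CO2; signal: beta-catenin immunofluorescence imaging with DAPI; evaluation: % activation, nuclear-to-cytoplasmic median beta-catenin signal ratio per cell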
MT stabilize HCS – stabilizes microtubules in HeLa cells; HeLa tubulin immunostaining HCS, 24 h; share of cells brighter than vehicle mean+2SD; 0.83% of 200,000 active; % tubulin-high responders, % at 10 µM;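 active = plate Z-score above 3 for both tubulin-high and condensed-nucleus cell shares, with cell loss under 80%, at 10 µM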;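 note: anti alpha tubulin signal scored within the nucleus-defined area of each cell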
PKD1 inh – inhibitors of human PKD1 kinase | Q15139 | PKD1 kinase fluorescence polarization assay | inhibition, % (test concentration not listed) | 0.056% of 200,000 active; in the data active = inhibition above about 50%
Active calls of the source: *; . = no result shown.

SMILES	ABCB1 block	ABCG2 block	b-catenin transl	MT stabilize HCS	PKD1 inh
O=C(N/N=C/c1ccc(Cl)cc1)c1n[nH]c2c1CCCC2	.	.	99.9*	.	.
Cc1ccc(N=Nc2c(N)[nH]n3c(=O)c4c(nc23)CCCC4)cc1	0.4	3.8	1.7	24.3*	0.2
CCn1nc(C)c(C(=O)Nc2cc(Oc3ccc(Cl)cc3)cc([N+](=O)[O-])c2)c1C	0.3	4.0	2.7	29.5*	-7.6
COc1ccc(NS(=O)(=O)c2cccc(NC(=O)c3ccc(S(=O)(=O)N4CCCCCC4)cc3)c2)cc1	0.0	1.4	0.2	18.2*	-5.9
CCCN1CCC(=NNc2ccc(S(N)(=O)=O)cc2[N+](=O)[O-])CC1	0.4	1.2	-2.7	3.8	2.6
Cc1ccc(Nc2nc(-c3c(C)nc4ncccn34)cs2)cc1	-1.9	35.8	.	16.8*	-19.5
O=C(O)c1cc2c(s1)-c1ccccc1CC2	-0.1	4.0	-0.9	2.8	-5.2
Cc1ccc(C)c(-n2c3nc(=O)[nH]c(=O)c-3cc3cc([N+](=O)[O-])ccc32)c1	-0.1	3.0	92.6*	6.9	0.0
O=C(O)C1Nc2c(O)cc(Cl)c([N+](=O)[O-])c2C2C=CCC12 (configuration not stated)	-0.6	-1.2	-0.1	1.8	2.3
O=C(NC(=S)Nc1cccc(Cl)c1N1CCCCC1)c1ccc2c(c1)OCCO2	-0.2	-4.2	85.9*	29.0*	-6.6
N#C/C(=C/c1ccc(N2CCOCC2)o1)c1ccc(Cl)cc1	0.9	4.6	-0.3	47.7*	-18.0
CCSc1nnc(NC(=O)Cc2cc(OC)c(OC)c(OC)c2)s1	1.1	10.7	-2.6	2.4	-0.8
O=c1/c(=C/c2ccc(O)c([N+](=O)[O-])c2)sc2nc3ccccc3n12	-0.1	1.1	0.7	4.6	5.5
Cn1c(SCc2cc([N+](=O)[O-])cc3c2OCOC3)nnc1-c1ccccn1	1.0	6.0	-0.9	2.8	0.9
CCOc1cccc(C2NC(=S)NC(C)=C2C(=O)Nc2ccccc2)c1 (configuration not stated)	0.9	7.2	1.3	13.7*	-4.3
COc1ccc(N(C)C(=S)Oc2ccc(C(=O)Nc3ccccc3)cc2)cc1	0.7	4.0	-1.6	43.6*	1.8
O=C(N/N=C/c1ccc(Cl)cc1Cl)Nc1ccccc1	0.9	5.2	9.6	18.9*	-3.1
Cc1ccc(-n2nc(C(=O)N/N=C/c3cccc(C(F)(F)F)c3)c3ccccc3c2=O)cc1C	-1.6	-1.8	0.0	3.1	5.6
O=C(c1ccco1)N1CCN(C(=O)c2cnn3c2NC(c2cccs2)CC3C(F)(F)F)CC1 (configuration not stated)	0.4	0.8	.	2.6	-1.2
COC(=O)CSC1=C(C#N)C(c2ccc(F)cc2)CC(=O)N1 (configuration not stated)	0.3	1.4	-0.8	5.5	-6.2
COc1ccc(S(=O)(=O)N(C(=O)c2ccco2)c2cc3sc(=O)oc3c3ccccc23)cc1	0.5	-1.7	0.3	1.6	-6.3
Cn1cccc1C(=O)NC(=O)COC(=O)c1cc(S(=O)(=O)N2CCCCC2)ccc1Cl	1.0	4.2	0.0	3.7	91.4*
O=C(CSc1nnc2ccc(-c3ccc(F)cc3)nn12)N1CCCC1	0.3	4.9	-1.6	1.1	-9.9
O=C(/C=C/c1ccco1)Nc1ccc(N2CCCC2)cc1	-0.2	1.9	6.8	24.6*	-4.4
O=C(NCc1ccccn1)Nc1cccc(NC(=O)NCc2ccccn2)c1	0.7	2.0	.	2.6	-5.8
SMILES	ABCB1 block	ABCG2 block	b-catenin transl	MT stabilize HCS	PKD1 inh
COc1ccc(C2C3=C(CC(C)(C)CC3=O)Nc3cc4c(cc32)OCO4)cc1 (configuration not stated)	0.9	16.3	1.5	2.1	-6.0
CSc1nc(N(C)NC(=O)c2ccccc2)c2ccccc2n1	0.3	1.0	54.0*	32.9*	-0.8
O=S(=O)(Nc1ccccn1)c1ccc(Cl)c2ccccc12	-0.2	-0.6	1.7	4.2	3.7
CCCCOc1ccc(Cl)cc1CSc1nnc(CC)n1N	0.2	1.1	.	2.1	-3.2
O=C(c1cnn2c1NC(c1ccco1)CC2C(F)(F)F)N1CCN(c2cccc(Cl)c2)CC1 (configuration not stated)	0.9	4.5	43.8	45.5*	-3.5
COc1ccc2oc(=Nc3cccc(F)c3)c(C(N)=O)cc2c1	0.1	7.1	61.2*	8.9	-3.4
CCCn1c(-c2ccccc2)cc(SC)c(C#N)c1=O	0.4	7.2	3.2	4.0	-0.1
COc1ccc(S(=O)(=O)NCCCCC(=O)O)cc1C(=O)O	0.6	2.4	-1.4	2.4	-4.8
COc1cc(/C=C/C(=O)c2ccc(O)cc2)ccc1OCC#N	-1.0	-0.8	-1.5	11.1*	1.8
COc1ccc2c(c1)c(=O)c(C(=O)c1ccccc1)cn2Cc1ccc(C)cc1	3.0	18.3	4.7	21.6*	-2.6
Cc1nc2nc(SCC(=O)NCc3ccco3)nn2c(C)c1Cc1c(F)cccc1Cl	-0.6	8.1	1.1	19.9	3.7
O=C(/C=C/c1ccco1)NC(=S)Nc1ccc(N2CCOCC2)c(Cl)c1	-0.1	2.5	-0.2	48.1*	8.0
Clc1ccc(Oc2nc3c(Cl)cccc3s2)cc1Cl	.	.	-0.4	.	.
CC[n+]1c(/C=C/C=C/N(C(C)=O)c2ccccc2)sc2cc(OC)ccc21	3.9	14.2	164.6*	73.1*	-23.1
O=c1[nH]c(NCc2ccco2)nnc1Cc1ccccc1Cl	0.8	5.9	3.1	58.7*	3.3
O=c1c2c3c(sc2nc(NCCO)n1Cc1ccco1)CCCCC3	0.1	0.8	2.1	6.0	-0.8
O=C(C1=NNCC1c1ccccc1)C1OC1c1ccccc1 (configuration not stated)	.	.	1.8	.	.
C=CCCC1(C)C(=O)N(c2ccccc2)c2ccccc21 (configuration not stated)	0.4	1.0	.	18.8*	-6.8
COc1ccc(CCN(C)C(=O)CSc2nc3ncc(Cl)cc3[nH]2)cc1OC	2.0	16.4	1.5	4.4	7.6
O=C(Nc1ccccc1Br)c1ccccc1-c1ccccc1	2.3	13.9	57.9*	15.2*	3.2
O=C(CCSc1ccccc1)Nc1ccc(OCc2ccccc2)cc1	0.5	18.0	0.8	1.5	8.6
O=C(O)c1nn2c(C(F)(F)F)cc(-c3cccs3)nc2c1Cl	0.3	11.6	.	2.8	-0.4
CCn1c(SCC(=O)N/N=C/c2ccc(C)s2)nc2ccccc21	1.0	3.3	45.9	20.1*	-1.3
CC(=O)NCCc1nc2ccccc2n1Cc1cc(C)ccc1C	.	.	0.8	.	.
COc1ccc(CNC(=O)c2sc3nc4c(c(C(F)(F)F)c3c2N)CCC4)cc1	-0.4	-2.6	-1.4	1.7	-7.8
COc1cc2c(cc1NC(=O)COC(=O)CNS(=O)(=O)c1ccc(C)cc1)oc1ccccc12	0.0	7.3	0.7	5.3	7.6
Cc1ncsc1C(=O)N1CCCC(CNS(=O)(=O)c2cccs2)C1 (configuration not stated)	0.4	1.0	-0.3	2.1	-3.2
Cc1ccc2[nH]c(=O)c(CN(Cc3ccco3)C(=O)c3ccncc3)cc2c1	0.1	0.6	-3.0	14.3*	-8.0
